Data from PMC10663723 (RSC Advances, 2023).
Converted amounts (≈) assume the structure as drawn.

Key:
lung cancer cells (A549) = experiment: MTT cell viability assay, A549 cells; format: cell-based, human
In short: (§1)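 Cells plated at 10000/well in DMEM with 10% FBS and incubated 20 h at 37 °C, 5% CO2. Test compound (20 mg mL−1 DMSO stock, diluted in medium) was applied at 0.1–100 μg mL−1 for 48 h; 0.5% final DMSO served as vehicle control. MTT (0.5 mg mL−1) was added for 4 h at 37 °C in the dark, formazan was dissolved in DMSO, and absorbance was read at 570 nm.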

[1] = test system: cervical cancer cells (HeLa); experiment: MTT cell viability assay, HeLa cells; format: cell-based; settings: Homo sapiens, 48 h, read-out: EC50, HeLa
In short: as §1

[2] = MTT cell viability assay, HFF cells; format: cell-based; settings: human, HFF cells (non-cancer human foreskin fibroblasts)
In short: as §1

[3] = test system: triple-negative breast cancer cells (MDA-MB-231); experiment: MTT cell viability assay, MDA-MB-231 cells; format: cell-based, human; settings: CC50 HFF / EC50 MDA-MB-231
In short: as §1

With `COc1cccc2c1C(=O)c1c(O)c3c(c(O)c1C2=O)C[C@@](O)(C(=O)CO)C[C@@H]3O[C@H]1C[C@H](N)[C@H](O)[C@H](C)O1` [doxorubicin] the “SI (selectivity index) A549 with respect to HFF cells” value (lung cancer cells (A549); CC50 HFF / EC50 A549) was 2.83, the EC50 (lung cancer cells (A549); Homo sapiens, A549, 48 h, read-out: EC50, A549) was 2.68 µg/mL (≈ 4.93 µM) and the EC50 [1] was 1.69 µg/mL (≈ 3.11 µM). For the same molecule, the CC50 at 48 h [2] was 8.96 µg/mL (≈ 16.5 µM) and the “SI (selectivity index) MDA-MB-231 with respect to HFF cells” value [3] was 2.73.
